Variants at the floor of the assay were thinned out. Bounds are passed on as bounds.

The labels stand for the following.
B1: tRNA (parent)
chain: CUCUCGGUAGCCAAGUUGGUUUAAGGCGCAAGACUUUAAUUUAUCACUACGAAAUCUUGAGAUCGGGCGUUCGACUCGCCCCCGGGAGAUUUUUUCCUCGAGCAA

The data set covers variants of B1. The experiment in a line: nonsense suppression (GFP-seq) (ratio to wild type); higher = more function; SUP4oc tRNA, yeast GFP reporter sort-seq. Put shortly: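 Yeast carrying genome-integrated SUP4oc tRNA variants from a library with ~3% random mutations were grown in raffinose/galactose medium with 80 mg/L adenine. Each strain also carried a galactose-driven GFP ochre reporter and RFP. Cells were sorted into GFP/RFP bins, and each bin was Illumina-sequenced (phred ≥30). Nonsense suppression (GFPSEQ) is the bin median GFP/RFP, weighted by each variant's estimated cell share per bin, relative to wild-type SUP4oc; variants needed ≥100 reads and ≥30 cells.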
Turning to U4A G19A A31U A62G, the nonsense suppression is not above 0.026.

As to U4G G66A, the nonsense suppression is 0.0774.

As to C5U G19C U35A A89G, the nonsense suppression is not above 0.026.

With C5G G6A A33U U35G U70C, the nonsense suppression was not above 0.026.

Consider C5G G25C G69C C80A, for which the nonsense suppression was not above 0.026.

Turning to U4G A24C, the nonsense suppression worked out at 0.134.

Take G6A U8G: the nonsense suppression was not above 0.026.

G6A A23G G25C U63C C80G: the nonsense suppression was not above 0.026.

Consider C5A G15A A33G, for which the nonsense suppression was not above 0.026.

As for U4A A60U, the nonsense suppression was determined as 0.52.

Regarding G6A A24G, the nonsense suppression came out at 0.0293.

G6A A24U: the nonsense suppression is 0.0308.

Consider U4C C80U, for which the nonsense suppression is 0.651.

For the variant C5U C68U, the nonsense suppression is not above 0.026.

C5G U20G C75G G88U: the nonsense suppression is not above 0.026.

In the case of U4G C72G, the nonsense suppression worked out at 0.0909.

For the variant U4A C83G G88C, the nonsense suppression is not above 0.026.

As for U4C G61A, the nonsense suppression stood at 1.25.

Take U4C G61C: the nonsense suppression was found to be 0.86.

On to U4C G61U, for which the nonsense suppression was found to be 1.02.

Turning to U4C A33G, the nonsense suppression is 0.0434.

U4G U8A: the nonsense suppression was not above 0.026.

On to U4A C79U, for which the nonsense suppression came to 0.0353.

As for C5U U76A C79A, the nonsense suppression was not above 0.026.

As for C5U C11U G66A, the nonsense suppression was not above 0.026.

Take C5U U55G C68A A74U: the nonsense suppression is not above 0.026.

For U4C C29U, the nonsense suppression is 1.03.

For the variant U4C C29A, the nonsense suppression worked out at 1.11.

Turning to U4A G67C C68U, the nonsense suppression was not above 0.026.

As to U4C U16C A31U, the nonsense suppression was 0.97.

As to U4C A9G G15A A30U, the nonsense suppression came out at 0.0449.

As for U4C U63C G67A, the nonsense suppression was not above 0.026.

For C5A G18U U76C G86A, the nonsense suppression was not above 0.026.

As for U4A U57A, the nonsense suppression is not above 0.026.

As for U4G A31G, the nonsense suppression is 0.0398.

With U4G A31U, the nonsense suppression stood at 0.0387.

For U4A G10A U21G G28C, the nonsense suppression was not above 0.026.

For C5A A30U C68A, the nonsense suppression was not above 0.026.

As for U4G A14U G26A, the nonsense suppression was not above 0.026.

Consider U4A A13C C83U G84C, for which the nonsense suppression is not above 0.026.

On to C5U G10A A13G G73A C75A G86C, for which the nonsense suppression was not above 0.026.

As to G6A A24G C27A C29G, the nonsense suppression was not above 0.026.

Turning to U4G C56U, the nonsense suppression was found to be 0.0355.

Regarding C5U A13C, the nonsense suppression came out at 0.0679.

For C5G U16A U22C U57C C72U A87C, the nonsense suppression was not above 0.026.

With U4C G15A, the nonsense suppression is 0.746.

Take C5G G7U C11G: the nonsense suppression was not above 0.026.

Consider U4G A13U, for which the nonsense suppression worked out at 0.191.

As to U4G U20G, the nonsense suppression amounted to 0.834.

On to U4G U20A, for which the nonsense suppression is 0.0644.

For U4A U16G, the nonsense suppression came to 0.247.

Take U4A U16A: the nonsense suppression came to 0.215.

On to U4A C11U C34U, for which the nonsense suppression is not above 0.026.

As for U4C A54C, the nonsense suppression was found to be 1.01.

On to U4C U17C, for which the nonsense suppression stood at 1.04.

In the case of U4C A31U U57G G88U, the nonsense suppression was not above 0.026.

For C5G C12G U16C G32A, the nonsense suppression is not above 0.026.

For the variant C5G A60C C64A, the nonsense suppression is not above 0.026.

On to C5U A23G G26C G78A, for which the nonsense suppression was not above 0.026.

Take C5A G61C: the nonsense suppression is 0.0329.

As to C3U U76A, the nonsense suppression was 0.0398.

For C3U U76C, the nonsense suppression was 0.17.

For the variant C5U U17C, the nonsense suppression came out at 0.0495.

Turning to G6A G25C A33G, the nonsense suppression was not above 0.026.

U4A A23G: the nonsense suppression amounted to 0.288.

Take C5U G26C G65C U76A: the nonsense suppression is not above 0.026.

Turning to U4G C12G, the nonsense suppression amounted to 0.0311.

For U4A U21A G66U, the nonsense suppression is not above 0.026.

In the case of C5U G69A, the nonsense suppression is not above 0.026.

In the case of U4A A14U, the nonsense suppression is 0.0276.

As to U4A A14G, the nonsense suppression was 0.0942.

For C5U U63A, the nonsense suppression came to 0.0305.

Consider U4G U17C, for which the nonsense suppression is 0.45.

On to U4C C11U, for which the nonsense suppression came to 0.109.

As to U4A C11U, the nonsense suppression amounted to 0.0306.

C5A A24C: the nonsense suppression came out at 0.0269.

On to G6A C81U, for which the nonsense suppression stood at 0.0651.

On to U4C C83U, for which the nonsense suppression came out at 1.17.

For U4A A30G, the nonsense suppression was 0.0267.

Consider C5U A31G U71C, for which the nonsense suppression is not above 0.026.

In the case of U4C G59A, the nonsense suppression is not above 0.026.

As for C5G U55C G69C G86U, the nonsense suppression is not above 0.026.

Regarding U4G C5U, the nonsense suppression came out at 0.0955.

U4C A9G A13G U76C: the nonsense suppression was found to be 0.202.

On to U4C U20C, for which the nonsense suppression was determined as 1.05.

For the variant U4C G6U, the nonsense suppression amounted to 0.959.

Consider C5G G10C U57C, for which the nonsense suppression is not above 0.026.

Turning to U4C A14G G61A U71A, the nonsense suppression was not above 0.026.

For U4C G78C, the nonsense suppression stood at 1.06.

As for U4C G78A, the nonsense suppression is 0.978.

Turning to U4C G78U, the nonsense suppression is 1.12.

For U4G G85C, the nonsense suppression was 0.813.

As for U4G, the nonsense suppression stood at 1.16.

Turning to U4A, the nonsense suppression came to 0.693.

Turning to U4C, the nonsense suppression came out at 0.585.

As for U4A G18A C77A, the nonsense suppression was not above 0.026.

Consider U4A C11A A14U, for which the nonsense suppression is not above 0.026.

As to U4G U71A, the nonsense suppression amounted to 0.0967.

For U4G G32A A33G, the nonsense suppression was not above 0.026.

Turning to U4C G73A, the nonsense suppression was determined as 1.04.

Turning to G6A A31C A60C C72A G86A, the nonsense suppression is not above 0.026.

With U4C A13G C83U, the nonsense suppression was found to be 0.334.

In the case of C5G G6C A9C A89C, the nonsense suppression is not above 0.026.

For U4C U8G G65A, the nonsense suppression is not above 0.026.

Take G6A U63G C81U: the nonsense suppression is not above 0.026.

C5A A13C U58A C81A: the nonsense suppression is not above 0.026.

Take C5A A30G: the nonsense suppression is 0.0272.

For the variant U4G A54U, the nonsense suppression worked out at 0.469.

As for C5A G59C, the nonsense suppression is not above 0.026.

Turning to U4C C12G C64G G66C, the nonsense suppression is not above 0.026.

As to U4C U35A C83A, the nonsense suppression is not above 0.026.

Take C5U U55C G88A: the nonsense suppression is not above 0.026.

For C5G G78U, the nonsense suppression is 0.0283.

As to C5U C29U C34U A87C, the nonsense suppression is not above 0.026.

As for C5A C27G G73A, the nonsense suppression is not above 0.026.

Consider G6A G19C G67C A87G, for which the nonsense suppression is not above 0.026.

For the variant U4A A9U, the nonsense suppression amounted to 0.2.

In the case of U4G U20C A33G, the nonsense suppression was 0.0309.

Take U4G A60U: the nonsense suppression came to 1.12.

On to C5U A87G, for which the nonsense suppression is 0.0561.

As for C5U G28C A30G A33U, the nonsense suppression is not above 0.026.

Take U4C G25A: the nonsense suppression worked out at 0.162.

On to U4C G25C, for which the nonsense suppression was 0.723.

Consider C5U U8A A9C G10C C12U G25U A31G, for which the nonsense suppression was not above 0.026.

With G6C C12G C72G C75U G85C, the nonsense suppression was not above 0.026.

U4G U22A: the nonsense suppression was 0.216.

In the case of U4G U22G, the nonsense suppression turned out to be 0.492.

For the variant U4G U16C, the nonsense suppression is 0.882.

C5A U76C G86C: the nonsense suppression is not above 0.026.

For the variant U4C C27U, the nonsense suppression was 0.792.

As for U4C U17G G25C G66U U70C G84U, the nonsense suppression is not above 0.026.

With C5G C34U A74U C77A, the nonsense suppression is not above 0.026.

Turning to C5A U63A G66C, the nonsense suppression was not above 0.026.

Take C5U G6U G84C: the nonsense suppression was not above 0.026.

In the case of C5U G85A, the nonsense suppression was 0.08.

Regarding C5U G85U, the nonsense suppression was determined as 0.0303.

In the case of U4C U63G, the nonsense suppression stood at 0.0946.

For C5U G6A C11A G25A, the nonsense suppression was not above 0.026.

As for C5G G59A A62C, the nonsense suppression is not above 0.026.

In the case of C5G A13U G19U U35G A87G, the nonsense suppression is not above 0.026.

Consider U4G C68G, for which the nonsense suppression is 0.0622.

For the variant U4C U55A G67A C79G C83G, the nonsense suppression is not above 0.026.

With U4G U57G A60U, the nonsense suppression is not above 0.026.

With C5G C12G, the nonsense suppression was determined as 0.174.

For C5G G25A A89G, the nonsense suppression is not above 0.026.

In the case of U4C G7U U8C G69C, the nonsense suppression was not above 0.026.

Regarding U4G G73U, the nonsense suppression turned out to be 0.0898.

For U4G G73C, the nonsense suppression amounted to 0.0291.

As for U4G G18C G28A A74G, the nonsense suppression was not above 0.026.

In the case of U4C A9U, the nonsense suppression stood at 1.07.

On to U4C A9C, for which the nonsense suppression was found to be 1.02.

Regarding U4C A9G, the nonsense suppression is 0.391.

As to U4C U21C G67A, the nonsense suppression stood at 0.0868.

Regarding C5A U8C A9U C80A, the nonsense suppression was not above 0.026.

For the variant G6A U55G, the nonsense suppression is not above 0.026.

As for G6A U55A, the nonsense suppression is not above 0.026.

Turning to G6A U55C, the nonsense suppression was 0.262.

As to U4A U76A, the nonsense suppression amounted to 0.0437.

As to C5A U16G G88U, the nonsense suppression was not above 0.026.

Turning to U4C U71C, the nonsense suppression was not above 0.026.

In the case of G6A G10A G19C A54U G73C G88U, the nonsense suppression is not above 0.026.

Regarding U4A G61U, the nonsense suppression was found to be 0.194.

In the case of U4G A23C G26U A62U G69C G84U, the nonsense suppression was 0.116.

For the variant U4A C5A, the nonsense suppression stood at 0.0374.

As for C5U U21A, the nonsense suppression was not above 0.026.

For U4A G7U U76A, the nonsense suppression is not above 0.026.

Turning to U4C A87C, the nonsense suppression was 0.197.

Values taken from the RNAGym collection of RNA variant scans (doi:10.1101/gad.245936.114).
